From ChEMBL document CHEMBL4020757, “Lathyrol and epoxylathyrol derivatives: Modulation of Cdr1p and Mdr1p drug-efflux transporters of Candida albicans in Saccharomyces cerevisiae model” (Bioorg Med Chem, 2017)
Converted amounts (≈) assume the structure as drawn.

Legend:
Candida albicans [1] = experiment: Inhibition of Candida albicans CDR1 expressed in Saccharomyces cerevisiae AD assessed as potentiation of fluconazole-induced antifungal activity against Saccharomyces cerevisiae AD by checkerboard method
Procedure, shortened: (§1)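 Checkerboard per CLSI in AD1-8u⁻ control, AD-CDR1 or AD-MDR1 cells (10⁴ cells) grown 48 h at 30 °C. Fluconazole 4-209 μM crossed with compound 0.25-400 μM. Growth read by optical density. FIC of each agent is its MIC in combination divided by its MIC alone. FICI is the sum of the fluconazole and compound FICs, with values below 0.5 taken as synergy.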

Candida albicans [2] = experiment: Inhibition of Candida albicans MDR1 expressed in Saccharomyces cerevisiae AD assessed as reduction in nile red dye efflux at 70 uM after 30 mins by flow cytometry relative to control
Procedure, shortened: (§2)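 AD-CDR1 or AD-MDR1 cells grown in YEPD at 30 °C with shaking from OD600 0.1 to 0.25, then resuspended as a 5% suspension in 1:2 YEPD:water. Nile Red (final 7 μM) added with or without compound at 70 μM, 30 min at 30 °C. Cells washed twice and 10,000 cells analysed by flow cytometry. Efflux rate expressed relative to untreated control cells. Means ± SD, three independent experiments.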

Candida albicans [3] = experiment: Inhibition of Candida albicans CDR1 expressed in Saccharomyces cerevisiae AD assessed as ratio of compound MIC80 in combinantion with fluconazole to compound alone MIC80 for Saccharomyces cerevisiae AD by checkerboard method
Procedure, shortened: (§3)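 Checkerboard per CLSI with 10⁴ cells of AD-CDR1, AD-MDR1 or AD1-8u⁻, grown 48 h at 30 °C. Fluconazole 4-209 μM crossed with compound 0.25-400 μM, growth read by optical density. Compound FIC is the compound MIC in combination with fluconazole divided by its MIC alone.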

Saccharomyces cerevisiae [4] = experiment: Antifungal activity against Saccharomyces cerevisiae AD over-expressing Candida albicans MDR1 after 48 hrs; assay type: functional
Procedure, shortened: (§4)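 Yeast (10⁴ cells) grown in YEPD at 30 °C for 48 h with inhibitors at 0.25-400 μM (DMSO stocks); growth read by optical density, inhibitor-free growth set as 100%. MIC80 = concentration giving 80% growth inhibition. RI = MIC80 in AD-CDR1 or AD-MDR1 divided by MIC80 in control AD1-8u⁻. Means ± SD, duplicate samples, at least three independent experiments.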

[5] = Lipophilicity, log P of the compound; assay type: physicochemical; conditions: octanol/water
Saccharomyces cerevisiae [6] = experiment: Resistance index, ratio of MIC80 for Saccharomyces cerevisiae AD over-expressing Candida albicans CDR1 to MIC80 for Saccharomyces cerevisiae AD1-8u(-); assay type: functional; procedure, shortened: as §4
Saccharomyces cerevisiae [7] = experiment: Antifungal activity against Saccharomyces cerevisiae AD over-expressing Candida albicans CDR1 after 48 hrs; assay type: functional; procedure, shortened: as §4
Saccharomyces cerevisiae [8] = experiment: Potentiation of fluconazole-induced antifungal activity against Saccharomyces cerevisiae AD1-8u(-) by checkerboard method; assay type: functional; procedure, shortened: as §1
Candida albicans [9] = experiment: Inhibition of Candida albicans CDR1 expressed in Saccharomyces cerevisiae AD assessed as reduction in nile red dye efflux at 70 uM after 30 mins by flow cytometry relative to control; procedure, shortened: as §2
Saccharomyces cerevisiae [10] = experiment: Resistance index, ratio of MIC80 for Saccharomyces cerevisiae AD over-expressing Candida albicans MDR1 to MIC80 for Saccharomyces cerevisiae AD1-8u(-); assay type: functional; procedure, shortened: as §4
Candida albicans [11] = experiment: Inhibition of Candida albicans CDR1 expressed in Saccharomyces cerevisiae AD assessed as potentiation of fluconazole-induced antifungal activity against Saccharomyces cerevisiae AD by measuring fold reduction in fluconazole MIC80 by checkerboard method
Procedure, shortened: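 AD-CDR1 cells (10⁴) grown 48 h at 30 °C in a CLSI checkerboard, fluconazole 4-209 μM crossed with compound 0.25-400 μM, growth read by optical density. Fold reduction is derived from the fluconazole MIC alone versus the fluconazole MIC in combination.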

Candida albicans [12] = experiment: Inhibition of Candida albicans MDR1 expressed in Saccharomyces cerevisiae AD assessed as potentiation of fluconazole-induced antifungal activity against Saccharomyces cerevisiae AD by checkerboard method; procedure, shortened: as §1
Candida albicans [13] = experiment: Inhibition of Candida albicans MDR1 expressed in Saccharomyces cerevisiae AD assessed as ratio of compound MIC80 in combinantion with fluconazole to compound alone MIC80 for Saccharomyces cerevisiae AD by checkerboard method; procedure, shortened: as §3
Saccharomyces cerevisiae [14] = experiment: Synergistic antifungal activity against Saccharomyces cerevisiae AD1-8u(-) assessed as ratio of compound MIC80 in combinantion with fluconazole to compound alone MIC80 by checkerboard method; assay type: functional; procedure, shortened: as §3
Saccharomyces cerevisiae [15] = experiment: Antifungal activity against Saccharomyces cerevisiae AD1-8u(-) after 48 hrs; assay type: functional
Procedure, shortened: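 S. cerevisiae AD1-8u⁻ control strain revived from glycerol stock on YEPD plates and grown in YEPD at 30 °C. 10⁴ cells exposed to compound at 0.25-400 μM for 48 h at 30 °C. Growth read as optical density, with no-inhibitor growth as 100%. MIC80 is the concentration giving 80% growth inhibition. Means ± SD of duplicates from at least three independent experiments.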

SMILES	fractional inhibitory concentration index (FICI) (Candida albicans [1])	inhibition (Candida albicans [2]) [%]	Ratio (Candida albicans [3])	MIC80 (Saccharomyces cerevisiae [4]) [µM]	logP [5]	Ratio (Saccharomyces cerevisiae [6])	MIC80 (Saccharomyces cerevisiae [7]) [µM]	fractional inhibitory concentration index (FICI) (Saccharomyces cerevisiae [8])	inhibition (Candida albicans [9]) [%]	Ratio (Saccharomyces cerevisiae [10])	fold change (FC) (Candida albicans [11])	fractional inhibitory concentration index (FICI) (Candida albicans [12])	Ratio (Candida albicans [13])	Ratio (Saccharomyces cerevisiae [14])	MIC80 (Saccharomyces cerevisiae [15]) [µM]
CCC(=O)O[C@@H]1[C@@H]2[C@@H](OC(C)=O)[C@]3(CC[C@H]4[C@@H](/C=C(\C)C(=O)[C@@]2(OC(C)=O)C[C@@H]1C)C4(C)C)CO3	0.54	20	0.5	498 (≈ 244 µg/mL)	2.32	0.98	501 (≈ 246 µg/mL)	2	10	0.97	23	1.3	1	1	510 (≈ 250 µg/mL)
C=C1CC[C@H]2[C@@H](/C=C(\C)C(=O)[C@@]3(O)C[C@H](C)[C@H](O)[C@@H]3[C@H]1OC(=O)c1cccc(C(F)(F)F)c1)C2(C)C	0.52	25	0.5	867 (≈ 439 µg/mL)	3.41	0.99	982 (≈ 497 µg/mL)	2	70	0.87	52	1.3	1	1	988 (≈ 500 µg/mL)
C=C1CC[C@H]2[C@@H](/C=C(\C)C(=O)[C@@]3(OC(C)=O)C[C@H](C)[C@H](OC(C)=O)[C@@H]3[C@H]1OC(C)=O)C2(C)C	1.4	35	1	2100 (≈ 967 µg/mL)	3.35	4	2100 (≈ 967 µg/mL)	2	25	4		1.3	1	1	543 (≈ 250 µg/mL)
C/C1=C\[C@@H]2[C@H](CC[C@]3(CO3)[C@H](OC(=O)c3ccccc3)[C@H]3[C@@H](OC(=O)c4ccccc4)[C@@H](C)C[C@]3(OC(=O)c3ccccc3)C1=O)C2(C)C	1.4	20	1	654 (≈ 433 µg/mL)	5.99	0.92	700 (≈ 464 µg/mL)	2	10	0.86		1.3	1	1	755 (≈ 500 µg/mL)
C=C1CC[C@H]2[C@@H](/C=C(\C)C(=O)[C@@]3(O)C[C@H](C)[C@H](O)[C@@H]3[C@H]1OC(=O)c1ccccc1)C2(C)C	1.4	35	1	1070 (≈ 468 µg/mL)	3.19	0.95	1090 (≈ 478 µg/mL)	2	85	0.93		1.3	1	1	1140 (≈ 500 µg/mL)
C=C1CC[C@H]2[C@@H](/C=C(\C)C(=O)[C@@]3(O)C[C@H](C)[C@H](O)[C@@H]3[C@H]1OC(=O)c1cccc(Br)c1)C2(C)C	1.4	30	1	884 (≈ 457 µg/mL)	3.11	0.93	901 (≈ 466 µg/mL)	2	85	0.91		1.3	1	1	968 (≈ 501 µg/mL)
